The record followed here is ChEMBL document CHEMBL1147748, “Overlapping, nonidentical binding sites of different classes of nonpeptide antagonists for the human gonadotropin-releasing hormone receptor” (J Med Chem, 2006).

Experiment [1] has as its target Gonadotropin-releasing hormone receptor (Homo sapiens, UniProt P30968, N305A). As to the kind of experiment: Displacement of [125I]-His5, D-Tyr6]GnRH from mutant GnRHR, GnRHR N305A. The procedure, abridged: (§1)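 Human GnRH-R (wild type or site-directed point mutant) was transiently expressed in COS-7 cells by electroporation, with cells cultured 36-48 h before membranes were prepared. Membranes (5-20 µg per point) were incubated 2 h at room temperature with 0.3 nM tracer and varying competitor in HEPES pH 7.5, 150 mM NaCl, 0.1% BSA, then filtered and counted.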
For orientation: Displacement assays read how much labelled ligand stays bound in the presence of the test substance.

The target of experiment [2] is Gonadotropin-releasing hormone receptor (Homo sapiens, UniProt P30968, Q189E). As to the kind of experiment: Displacement of [125I]-His5, D-Tyr6]GnRH from mutant GnRHR, GnRHR Q189E. The procedure, abridged: as §1
Experiment [3] deals with Gonadotropin-releasing hormone receptor (Homo sapiens, UniProt P30968, F309L). As to the kind of experiment: Displacement of [125I]-His5, D-Tyr6]GnRH from mutant GnRHR, GnRHR F309L. The gist of the method: as §1
For experiment [4], the target named is Gonadotropin-releasing hormone receptor (Homo sapiens, UniProt P30968, N315D). As to the kind of experiment: Displacement of [125I]-His5, D-Tyr6]GnRH from mutant GnRHR, GnRHR N315D. The gist of the method: as §1
Experiment [5] has as its target Gonadotropin-releasing hormone receptor (Homo sapiens, UniProt P30968, D293A). As to the kind of experiment: Displacement of [125I]-His5, D-Tyr6]GnRH from mutant GnRHR, GnRHR D293A. The gist of the method:
as §1

Experiment [6] concerns the target Gonadotropin-releasing hormone receptor (Homo sapiens, UniProt P30968, N305D). As to the kind of experiment: Displacement of [125I]-His5, D-Tyr6]GnRH from mutant GnRHR, GnRHR N305D. The procedure, abridged: as §1
Experiment [7] concerns the target Gonadotropin-releasing hormone receptor (Homo sapiens, UniProt P30968, N305K). Kind of experiment: Displacement of [125I]-His5, D-Tyr6]GnRH from mutant GnRHR, GnRHR N305K. The procedure, abridged:
as §1

In experiment [8] the target is Gonadotropin-releasing hormone receptor (Homo sapiens, UniProt P30968, F309Q). Kind of experiment: Displacement of [125I]-His5, D-Tyr6]GnRH from mutant GnRHR, GnRHR F309Q. The procedure, abridged:
as §1

In experiment [9] the target is Gonadotropin-releasing hormone receptor (Homo sapiens, UniProt P30968, D302N). Kind of experiment: Displacement of [125I]-His5, D-Tyr6]GnRH from mutant GnRHR, GnRHR D302N. The gist of the method: as §1
Experiment [10] has as its target Gonadotropin-releasing hormone receptor (Homo sapiens, UniProt P30968, D293E). Kind of experiment: Displacement of [125I]-His5, D-Tyr6]GnRH from mutant GnRHR, GnRHR D293E. The gist of the method:
as §1

The target of experiment [11] is Gonadotropin-releasing hormone receptor (Homo sapiens, UniProt P30968, H182A). Kind of experiment: Displacement of [125I]-His5, D-Tyr6]GnRH from mutant GnRHR, GnRHR H182A. The gist of the method: as §1
Chain of Gonadotropin-releasing hormone receptor (Homo sapiens, UniProt P30968, H182A) (P30968 whole entry H182A): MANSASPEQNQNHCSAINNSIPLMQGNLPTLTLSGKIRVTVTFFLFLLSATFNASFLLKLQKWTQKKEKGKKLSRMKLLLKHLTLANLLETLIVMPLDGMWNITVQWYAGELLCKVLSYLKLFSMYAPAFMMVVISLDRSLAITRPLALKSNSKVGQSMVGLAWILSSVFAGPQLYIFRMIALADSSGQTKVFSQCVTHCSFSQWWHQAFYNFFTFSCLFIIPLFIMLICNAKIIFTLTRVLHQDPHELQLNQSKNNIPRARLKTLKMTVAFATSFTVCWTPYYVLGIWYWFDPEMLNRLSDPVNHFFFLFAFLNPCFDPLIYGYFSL

Chain of Gonadotropin-releasing hormone receptor (Homo sapiens, UniProt P30968, N305D) (P30968 whole entry N305D): as the sequence (P30968 whole entry H182A) above, with A182H, N305D counted along it
Chain of Gonadotropin-releasing hormone receptor (Homo sapiens, UniProt P30968, D293E) (P30968 whole entry D293E): as the sequence (P30968 whole entry H182A) above, with A182H, D293E counted along it
Chain of Gonadotropin-releasing hormone receptor (Homo sapiens, UniProt P30968, N305K) (P30968 whole entry N305K): as the sequence (P30968 whole entry H182A) above, with A182H, N305K counted along it
Chain of Gonadotropin-releasing hormone receptor (Homo sapiens, UniProt P30968, F309Q) (P30968 whole entry F309Q): as the sequence (P30968 whole entry H182A) above, with A182H, F309Q counted along it
Chain of Gonadotropin-releasing hormone receptor (Homo sapiens, UniProt P30968, Q189E) (P30968 whole entry Q189E): as the sequence (P30968 whole entry H182A) above, with A182H, Q189E counted along it
Chain of Gonadotropin-releasing hormone receptor (Homo sapiens, UniProt P30968, N315D) (P30968 whole entry N315D): as the sequence (P30968 whole entry H182A) above, with A182H, N315D counted along it
Chain of Gonadotropin-releasing hormone receptor (Homo sapiens, UniProt P30968, F309L) (P30968 whole entry F309L): as the sequence (P30968 whole entry H182A) above, with A182H, F309L counted along it
Chain of Gonadotropin-releasing hormone receptor (Homo sapiens, UniProt P30968, N305A) (P30968 whole entry N305A): as the sequence (P30968 whole entry H182A) above, with A182H, N305A counted along it
Chain of Gonadotropin-releasing hormone receptor (Homo sapiens, UniProt P30968, D302N) (P30968 whole entry D302N): as the sequence (P30968 whole entry H182A) above, with A182H, D302N counted along it
Chain of Gonadotropin-releasing hormone receptor (Homo sapiens, UniProt P30968, D293A) (P30968 whole entry D293A): as the sequence (P30968 whole entry H182A) above, with A182H, D293A counted along it

`COc1c(C)cc(-c2[nH]c3ccc(C(C)(C)C(=O)N(CC(C)C)CC(C)C)cc3c2[C@H](C)CNCCc2ccccc2)cc1C`: the IC50 in [1] stood at 3.7 nM; in [2], 15.7 nM; in [3], 60.1 nM; in [4], 49.3 nM; in experiment [5] it was 24.5 nM; in experiment [6], 46.5 nM. The IC50 in [7] turned out to be 3.7 nM; in [8] it was 222 nM; in experiment [9] it was 27.3 nM; in experiment [10], 27.2 nM; in experiment [11], 3.7 nM.
Consider `CC(C)C[C@H](NC(=O)[C@@H](Cc1ccc(O)cc1)NC(=O)[C@H](Cc1c[nH]cn1)NC(=O)[C@H](CO)NC(=O)[C@H](Cc1c[nH]c2ccccc12)NC(=O)[C@H](Cc1c[nH]cn1)NC(=O)[C@@H]1CCC(=O)N1)C(=O)N[C@@H](CCCN=C(N)N)C(=O)N1CCC[C@H]1C(=O)NCC(N)=O`, for which the IC50 in [1] is 12.7 nM; in experiment [2], 16.7 nM; in experiment [3] it was 37.7 nM; in experiment [4], 1.5 nM; in experiment [5], 5.7 nM; in experiment [6] it was 41.1 nM. The IC50 was 12.4 nM in experiment [7]; 65.1 nM in experiment [8]; 16.5 nM in [9]; 6.1 nM in experiment [10]; 6.6 nM in experiment [11].

A word on the IC50: it is the concentration that inhibits the measured activity by half.
